# Where “and” joins values, the source holds several entries; their conditions need not be identical. Equal values may be shown once. Read-outs that look alike come from different tables or passages of the source.
# Tests used:
# [1] = tested on: Oxidative Phosphorylation; assay type: biochemical; details: human skeletal muscle mitochondria, glutamate + succinate, 20 μM AP5A, mean
# Procedure, shortened: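 Isolated human skeletal muscle mitochondria, diluted in mannitol–sucrose buffer. Firefly luciferase ATP-accumulation assay at 25°C in KCl/MOPS medium at pH 7.0 with 5 mM MgCl2, 10 mM phosphate, glucose, EGTA, DTT and 0.2 g% BSA, plus 20 μM AP5A. ADP at eight levels from 0 to 125 μM (ΣADP). Started with 10 mM glutamate + 10 mM succinate. RLU read per minute over 7–10 min; at least duplicate.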
# [2] = tested on: Oxidative Phosphorylation; assay type: biochemical, mouse
# Procedure, shortened: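 Mouse liver, kidney, heart and skeletal muscle mitochondria were isolated and diluted in mannitol–sucrose buffer. Run at 25°C in KCl/MOPS medium at pH 7.0 with 5 mM MgCl2, 10 mM phosphate, 20 μM AP5A, luciferin and luciferase. Eight ADP levels from 0 to 125 μM; start with 10 mM glutamate + 10 mM succinate. Luminescence read each minute for 7–10 min against ATP standards; at least duplicate. ADP3− computed from ΣADP.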
# [3] = tested on: Oxidative Phosphorylation; test: Polarography; assay type: biochemical; details: mouse skeletal muscle mitochondria, five preparations, creatine kinase clamp, 5 mM ATP, 37°C
# Procedure, shortened: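 Mouse skeletal muscle mitochondria from five preparations, resuspended in mannitol-sucrose buffer, oxidised 10 mM glutamate + 10 mM succinate at 37°C. O2 consumption was recorded continuously. Steady-state ADP was clamped over a range by varying the phosphocreatine/creatine ratio, with 5 mM ATP and saturating creatine kinase. K0.5 was expressed as total ADP and as ADP3−.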
# Adenylate Kinase = Adenylate Kinase (Mus musculus, UniProt Q9WTP6); assay type: biochemical
# [4] = biological target: adenine nucleotide translocase (ANT); details: read-out: ANT-ADP dissociation constant, KdADP^3−; free ion ADP^3−; cited from earlier work
# [5] = tested on: Oxidative Phosphorylation; details: cited from earlier work
# Creatine Kinase = assay type: biochemical, mouse; details: 10 mM phosphocreatine, 20 μM AP5A, mean
# Procedure, shortened: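 Creatine kinase pathway in isolated mouse tissue mitochondria. Started by adding 10 mM phosphocreatine, with 20 μM AP5A to block AK. Run at 25°C in pH 7.0 medium with 100 mM KCl, 50 mM MOPS, 5 mM MgCl2, 10 mM phosphate, D-luciferin and luciferase. ADP at eight concentrations from 0 to 125 μM. Luminescence read each minute over 7–10 min against ATP standard curves; at least duplicate.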
# [6] = biological target: adenine nucleotide translocase (ANT); test: Carboxyatractyloside titration of OxPhos with Easson-Stedman analysis; assay type: biochemical; details: read-out: CAT-ANT Kd; human skeletal muscle mitochondria; Easson-Stedman equation; low [ADP] 6.25 and/or 12.5 μM; n=27
# Procedure, shortened: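 Human skeletal muscle mitochondria, oxidising glutamate + succinate, were mixed with reaction mix containing 20 μM AP5A, one ADP level (6.25, 12.5 or 25 μM) and one of eight CAT levels (0–5.0 nM). After 5 min for binding, substrate was added to start the reaction. ATP output was followed by luciferase light at 25°C, at least in duplicate. The Easson-Steadman equation gave Kd and ANT concentration.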
# [7] = mouse heart mitochondria, glutamate + succinate, 20 μM AP5A, mean
# [8] = mouse kidney mitochondria, glutamate + succinate, 20 μM AP5A, mean
# [9] = mouse liver mitochondria, glutamate + succinate, 20 μM AP5A, mean
# [10] = mouse skeletal muscle mitochondria, glutamate + succinate, 20 μM AP5A, mean
# [11] = mouse heart mitochondria, no AP5A, mean
# [12] = mouse kidney mitochondria, no AP5A, mean
# [13] = mouse skeletal muscle mitochondria, no AP5A, mean
# [14] = mouse skeletal muscle mitochondria
structure (smiles),measurement,setting,value
Nc1ncnc2c1ncn2[C@@H]1O[C@H](COP(=O)(O)OP(=O)(O)O)[C@@H](O)[C@H]1O [ADP],Vmax,[1],251.9 nmol/min/mg
same,nH,[1],1.16
same,K0.5ADP,[1]; ΣADP,11.1 ± 0.8 µM and 11.1 µM
same,"K0.5ADP^3− for OxPhos, heart","[2]; mouse heart mitochondria, free ion ADP^3− calculated from ΣADP",1.9 μM and ~ 1.9 μM
same,"Vmax, Oxidative Phosphorylation, Heart",[2]; [7],242.4 nmol ATP min^−1 mg^−1
same,"nH (Hill exponent), Oxidative Phosphorylation, Heart",[2]; [7],1.35
same,"K0.5ADP^3− for OxPhos, kidney","[2]; mouse kidney mitochondria, free ion ADP^3− calculated from ΣADP",1.9 μM and ~ 1.9 μM
same,"Vmax, Oxidative Phosphorylation, Kidney",[2]; [8],109.9 nmol ATP min^−1 mg^−1
same,"nH (Hill exponent), Oxidative Phosphorylation, Kidney",[2]; [8],1.45
same,"K0.5ADP, Oxidative Phosphorylation, Liver","[2]; mouse liver mitochondria, glutamate + succinate 10 mM + 10 mM, 20 μM AP5A, 25°C, pH 7.0, ΣADP, mean",22.3 µM
same,"Vmax, Oxidative Phosphorylation, Liver",[2]; [9],59.9 nmol ATP min^−1 mg^−1
same,"nH (Hill exponent), Oxidative Phosphorylation, Liver",[2]; [9],1.33
same,"K0.5ADP^3−, Luciferase","[2]; mouse skeletal muscle mitochondria, same five preparations, 25°C, free ion ADP^3−",1.9 ± 0.1 μM and 1.9 ^* μM
same,"K0.5ADP (ΣADP), Luciferase","[2]; mouse skeletal muscle mitochondria, same five preparations, 25°C, glutamate + succinate",11.9 ± 0.6 µM and 11.9 µM
same,"K0.5ADP^3− for OxPhos, skeletal muscle","[2]; mouse skeletal muscle mitochondria, free ion ADP^3− calculated from ΣADP",1.9 μM and ~ 1.9 μM
same,"K0.5ADP, Oxidative Phosphorylation, Muscle","[2]; mouse skeletal muscle mitochondria, glutamate + succinate, 20 μM AP5A, 25°C, pH 7.0, ΣADP, mean",11.9 µM
same,"Vmax, Oxidative Phosphorylation, Muscle",[2]; [10],553.5 nmol ATP min^−1 mg^−1
same,"nH (Hill exponent), Oxidative Phosphorylation, Muscle",[2]; [10],1.19
same,"K0.5ADP^3−, Polarography",[3]; free ion ADP^3−,4.4 ± 0.4 µM and 4.4 µM
same,"K0.5ADP (ΣADP), Polarography",[3]; glutamate + succinate,13.1 ± 1.3 µM and 13.1 µM
same,"K0.5ADP, Adenylate Kinase, Heart","Adenylate Kinase; mouse heart mitochondria, no AP5A, 25°C, pH 7.0, mean",54.9 µM
same,"Vmax, Adenylate Kinase, Heart",Adenylate Kinase; [11],30.2 nmol ATP min^−1 mg^−1
same,"nH (Hill exponent), Adenylate Kinase, Heart",Adenylate Kinase; [11],1.85
same,"K0.5ADP, Adenylate Kinase, Kidney","Adenylate Kinase; mouse kidney mitochondria, no AP5A, 25°C, pH 7.0, mean",64.3 µM
same,"Vmax, Adenylate Kinase, Kidney",Adenylate Kinase; [12],102.3 nmol ATP min^−1 mg^−1
same,"nH (Hill exponent), Adenylate Kinase, Kidney",Adenylate Kinase; [12],1.74
same,"K0.5ADP, Adenylate Kinase, Liver","Adenylate Kinase; mouse liver mitochondria, no AP5A, 25°C, pH 7.0, mean",84.0 µM
same,"nH (Hill exponent), Adenylate Kinase, Liver","Adenylate Kinase; mouse liver mitochondria, no AP5A, mean",1.53
same,"K0.5ADP, Adenylate Kinase, Muscle","Adenylate Kinase; mouse skeletal muscle mitochondria, no AP5A, 25°C, pH 7.0, mean",78.0 µM
same,"Vmax, Adenylate Kinase, Muscle",Adenylate Kinase; [13],25.7 nmol ATP min^−1 mg^−1
same,"nH (Hill exponent), Adenylate Kinase, Muscle",Adenylate Kinase; [13],1.68
same,Kd,[4],~4 µM
same,"Hill exponent, nH, in vivo","[5]; in vivo OxPhos vs [ADP], sigmoidal relationship",~2.0
same,OxPhos K0.5ADP in vivo,"[5]; intact contracting mammalian skeletal muscle, 31P-MRS",20 to 40 µM
same,"K0.5ADP, Creatine Kinase, Heart","Creatine Kinase; mouse heart mitochondria, 25°C, pH 7.0",24.4 µM
same,"Vmax, Creatine Kinase, Heart",Creatine Kinase; mouse heart mitochondria,273.9 nmol ATP min^−1 mg^−1
same,"nH (Hill exponent), Creatine Kinase, Heart",Creatine Kinase; mouse heart mitochondria,1.00
same,"K0.5ADP, Creatine Kinase, Kidney","Creatine Kinase; mouse kidney mitochondria, 25°C, pH 7.0",37.8 µM
same,"Vmax, Creatine Kinase, Kidney",Creatine Kinase; mouse kidney mitochondria,28.7 nmol ATP min^−1 mg^−1
same,"nH (Hill exponent), Creatine Kinase, Kidney",Creatine Kinase; mouse kidney mitochondria,1.00
same,"K0.5ADP, Creatine Kinase, Muscle","Creatine Kinase; mouse skeletal muscle mitochondria, 25°C, pH 7.0",36.3 µM
same,"Vmax, Creatine Kinase, Muscle",Creatine Kinase; [14],944.2 nmol ATP min^−1 mg^−1
same,"nH (Hill exponent), Creatine Kinase, Muscle",Creatine Kinase; [14],1.07
"Nc1ncnc2c1ncn2[C@@H]1O[C@H](COP(=O)(O)OP(=O)(O)OP(=O)(O)OP(=O)(O)OP(=O)(O)OC[C@H]2O[C@@H](n3cnc4c(N)ncnc43)[C@H](O)[C@@H]2O)[C@@H](O)[C@H]1O [AP5A, diadenosine pentaphosphate, reference compound]",AK activity in the presence of AP5A,"Adenylate Kinase; AP5A present at 20 μM, Figure S-8a, S-8b",not detectable
"C=C1[C@@H]2CC[C@H]3[C@]4(C)C[C@H](O[C@@H]5O[C@H](CO)[C@@H](OS(=O)(=O)O)[C@H](OS(=O)(=O)O)[C@H]5OC(=O)CC(C)C)CC(C(=O)O)(C(=O)O)[C@H]4CC[C@]3(C2)[C@H]1O [CAT, Carboxyatractyloside]",Kd,[6],48 ± 2 pM

# Reference: paper PMC8725320 (Biochimica et biophysica acta. Bioenergetics, 2021)
